# Results from ChEMBL document CHEMBL2434854, “Synthesis and anticancer activity of some novel trifluoromethylquinolines carrying a biologically active benzenesulfonamide moiety” (Eur J Med Chem, 2013).
# Experiments:
# Format in all cases: functional, cell-based
# [1] = Anticancer activity against human […] cells after 48 hrs by SRB assay
# How it was run: (§1)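 Cells seeded 10^4 cells/well and allowed to attach for 24 h, then exposed to compounds dissolved in DMSO at 10, 25, 50 and 100 μM, triplicate wells per concentration, for 48 h at 37 °C in 5% CO2. Fixed, stained 30 min with 0.4% (wt/vol) SRB in 1% acetic acid, washed four times with 1% acetic acid, dye recovered in Tris-EDTA, absorbance read. IC50 taken from survival curves; doxorubicin reference.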
# [2] = system: LoVo; assay: Anticancer activity against human LoVo cells after 48 hrs by SRB assay; how it was run: as §1
# [3] = system: MDA-MB-231; assay: Anticancer activity against human MDA-MB-231 cells after 48 hrs by SRB assay; how it was run: as §1
# [4] = system: HepG2; assay: Anticancer activity against human HepG2 cells after 48 hrs by SRB assay; how it was run: as §1
# [5] = system: HT-1080; assay: Anticancer activity against human HT1080 cells after 48 hrs by SRB assay; details: HT-1080, 48 h; how it was run: as §1
# [6] = system: HeLa; assay: Anticancer activity against human HeLa cells after 48 hrs by SRB assay; how it was run: as §1
# [7] = Homo sapiens, 48 h, read-out: IC50
# [8] = Homo sapiens, LoVo, 48 h, read-out: IC50
# [9] = Homo sapiens, MDA-MB-231, 48 h, read-out: IC50
# [10] = Homo sapiens, HeLa, 48 h, read-out: IC50
# [11] = Homo sapiens, HepG2, 48 h, read-out: IC50
SMILES,"IC50 [1, 7] [µM]","IC50 [2, 8] [µM]","IC50 [3, 9] [µM]",IC50 ([4]; hepg2),IC50 [5] [µM],"IC50 [6, 10] [µM]","IC50 [4, 11] [µM]",IC50 ([6]; hela),IC50 ([2]; lovo),IC50 ([3]; mda-mb-231),IC50 [1]
O=S(=O)(Nc1ncccn1)c1ccc(Nc2ccnc3cc(C(F)(F)F)ccc23)cc1,34.2,27.4,54.7,Not Active,27.2,78.1,–,–,–,–,–
Nc1ccc(S(=O)(=O)Nc2ccnc3cc(C(F)(F)F)ccc23)cc1,29.2,53.6,30.9,–,29.6,46,93.1,–,–,–,–
COc1cccc2c1C(=O)c1c(O)c3c(c(O)c1C2=O)C[C@@](O)(C(=O)CO)C[C@@H]3O[C@H]1C[C@H](N)[C@H](O)[C@H](C)O1 [DOXORUBICIN],32.8,24.3,34,–,19.2,30.2,27.1,–,–,–,–
O=S(=O)(Nc1ccccn1)c1ccc(Nc2ccnc3cc(C(F)(F)F)ccc23)cc1,30.4,20.2,18.4,–,41.8,44.8,46.1,–,–,–,–
O=S(=O)(Nc1ncccn1)c1ccc(N/C(S)=N\c2ccnc3cc(C(F)(F)F)ccc23)cc1,37.8,34.7,45.2,–,29.1,–,42.1,Not Active,–,–,–
CC(=O)NS(=O)(=O)c1ccc(Nc2ccnc3cc(C(F)(F)F)ccc23)cc1,64.2,51.5,75.6,–,41.6,–,46,Not Active,–,–,–
O=S(=O)(Nc1nccs1)c1ccc(N/C(S)=N\c2ccnc3cc(C(F)(F)F)ccc23)cc1,27.2,67.1,24.4,–,27.3,95.2,28.2,–,–,–,–
NS(=O)(=O)c1ccc(N/C(S)=N\c2ccnc3cc(C(F)(F)F)ccc23)cc1,36.6,34.5,52.9,–,31,36.6,52.2,–,–,–,–
Cc1noc(NS(=O)(=O)c2ccc(N/C(S)=N\c3ccnc4cc(C(F)(F)F)ccc34)cc2)c1C,34,67,27.9,–,27.7,–,36.8,Not Active,–,–,–
NS(=O)(=O)c1ccc(Nc2ccnc3cc(C(F)(F)F)ccc23)cc1,79,26.6,34.4,–,56.1,61.2,50.8,–,–,–,–
COc1ncnc(NS(=O)(=O)c2ccc(Nc3ccnc4cc(C(F)(F)F)ccc34)cc2)c1OC,36.9,39.9,49.4,–,26,–,66.1,Not Active,–,–,–
N=C(N)NS(=O)(=O)c1ccc(Nc2ccnc3cc(C(F)(F)F)ccc23)cc1,55.2,24.7,28.8,Not Active,49.8,41.3,–,–,–,–,–
Cc1ccnc(NS(=O)(=O)c2ccc(Nc3ccnc4cc(C(F)(F)F)ccc34)cc2)n1,62.5,–,–,Not Active,32.5,–,–,Not Active,Not Active,Not Active,–
COc1cc(NS(=O)(=O)c2ccc(N/C(S)=N\c3ccnc4cc(C(F)(F)F)ccc34)cc2)nc(OC)n1,64.5,76.7,52.1,–,29.5,53.8,76.7,–,–,–,–
Cc1cc(C)nc(NS(=O)(=O)c2ccc(N/C(S)=N\c3ccnc4cc(C(F)(F)F)ccc34)cc2)n1,43.4,40.2,52.9,–,29.5,33,72.2,–,–,–,–
Cc1noc(NS(=O)(=O)c2ccc(Nc3ccnc4cc(C(F)(F)F)ccc34)cc2)c1C,53.1,36,39.3,–,31.9,–,40.8,Not Active,–,–,–
O=S(=O)(Nc1ccnn1-c1ccccc1)c1ccc(Nc2ccnc3cc(C(F)(F)F)ccc23)cc1,52.8,56.8,52.8,–,25.8,34.1,82.6,–,–,–,–
O=S(=O)(Nc1ccccn1)c1ccc(N/C(S)=N\c2ccnc3cc(C(F)(F)F)ccc23)cc1,33.5,87.5,49.3,–,28,68.8,28,–,–,–,–
CC(=O)NS(=O)(=O)c1ccc(N/C(S)=N\c2ccnc3cc(C(F)(F)F)ccc23)cc1,37.6,30,58.6,–,28.3,37.6,28.4,–,–,–,–
COc1cc(NS(=O)(=O)c2ccc(Nc3ccnc4cc(C(F)(F)F)ccc34)cc2)nc(OC)n1,37.9,50.4,–,–,39.2,83.2,83.8,–,–,Not Active,–
COc1ncnc(NS(=O)(=O)c2ccc(N/C(S)=N\c3ccnc4cc(C(F)(F)F)ccc34)cc2)c1OC,81.8,28.4,83,–,22.8,–,77.2,Not Active,–,–,–
Cc1cc(NS(=O)(=O)c2ccc(Nc3ccnc4cc(C(F)(F)F)ccc34)cc2)on1,74.8,33.6,74.8,–,33.5,97.6,33.5,–,–,–,–
N=C(N)NS(=O)(=O)c1ccc(N/C(S)=N\c2ccnc3cc(C(F)(F)F)ccc23)cc1,23.9,23.9,–,–,24.3,23.9,33.5,–,–,Not Active,–
Cc1cc(C)nc(NS(=O)(=O)c2ccc(Nc3ccnc4cc(C(F)(F)F)ccc34)cc2)n1,–,44.3,36.2,Not Active,32.8,32,–,–,–,–,Not Active
O=S(=O)(Nc1nccs1)c1ccc(Nc2ccnc3cc(C(F)(F)F)ccc23)cc1,66.1,–,90.8,Not Active,40.3,70.8,–,–,Not Active,–,–
Cc1cc(NS(=O)(=O)c2ccc(N/C(S)=N\c3ccnc4cc(C(F)(F)F)ccc34)cc2)on1,60.2,–,80.3,–,27.3,60.2,28.5,–,Not Active,–,–
O=C(Nc1ccccc1)Nc1ccc(S(=O)(=O)Nc2ccnc3cc(C(F)(F)F)ccc23)cc1,24.5,30.2,52.9,Not Active,25.4,41,–,–,–,–,–
O=C(Nc1ccccc1)NS(=O)(=O)c1ccc(Nc2ccnc3cc(C(F)(F)F)ccc23)cc1,18.4,19.7,18.4,–,17.9,35.3,27.6,–,–,–,–
Cc1ccnc(NS(=O)(=O)c2ccc(N/C(S)=N\c3ccnc4cc(C(F)(F)F)ccc34)cc2)n1,31,31,29.8,Not Active,28.7,31,–,–,–,–,–
